ChEMBL document CHEMBL1126823, “Benextramine-neuropeptide Y receptor interactions: contribution of the benzylic moieties to [3H]neuropeptide Y displacement activity” (J Med Chem, 1993)

Legend:
[1] = Relative potency of compound at alpha-adrenoceptor to that of benextramine was measured by ability to antagonize the effect of epinephrine on the contractions of the electrically stimulated rat vas deferens; assay type: tissue-based
Rattus norvegicus = organism: Rattus norvegicus; assay: Displacement of [3H]NPY from rat brain NPY receptor compared to benextramine
Summary of the method: (§1)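 Male Sprague-Dawley rat (250-300 g) brain membrane homogenate (1.2-1.6 mg protein/mL) incubated with 1.0 nM [3H]NPY and analog 10^-3 to 10^-7 M in Krebs-Ringer bicarbonate/50 mM phosphate, 0.1% BSA, 0.05% bacitracin, pH 7.4, 90 min at 25 °C. Nonspecific binding defined with 1 µM NPY. Filtration onto PEI-treated glass-fiber filters, scintillation counting. IC50 from competitive binding isotherm fit.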

[2] = Binding affinity against rat NPY receptor by using [3H]NPY as radioligand; summary of the method: as §1

Row | Structure (SMILES) | Relative activity [1] | Relative activity (Rattus norvegicus) | IC50 [2]
1 | COc1ccccc1CNCCCCCCNCCSSCCNCCCCCCNCc1ccccc1OC [BENEXTRAMINE] | 1 | 1 | 57.6 µM
2 | COc1ccc(CNCCCCCCNCCSSCCNCCCCCCNCc2ccc(OC)cc2)cc1 | 0.81 | 1.3 | 44.1 µM
3 | COc1cccc(CNCCCCCCNCCSSCCNCCCCCCNCc2cccc(OC)c2)c1 | 0.72 | 2.7 | 21.5 µM
4 | Oc1ccc(CNCCCCCCNCCSSCCNCCCCCCNCc2ccc(O)cc2)cc1 | 0.14 | 0.4 | 162 µM
5 | Oc1cccc(CNCCCCCCNCCSSCCNCCCCCCNCc2cccc(O)c2)c1 | 0.24 | 2.8 | 20.3 µM
6 | Clc1cccc(CNCCCCCCNCCSSCCNCCCCCCNCc2cccc(Cl)c2)c1 | 0.46 | 1.2 | 46.7 µM
7 | NCCCCCCNCCSSCCNCCCCCCN | 0.27 | < 0.04 | > 1400 µM
8 | Oc1ccccc1CNCCCCCCNCCSSCCNCCCCCCNCc1ccccc1O | 0.36 | 1.1 | 50.6 µM
9 | c1ccc2cc(CNCCCCCCNCCSSCCNCCCCCCNCc3ccc4ccccc4c3)ccc2c1 | 0.27 | 1.8 | 31.3 µM
10 | c1ccc(CNCCCCCCNCCSSCCNCCCCCCNCc2ccccc2)cc1 | 0.9 | 0.3 | 191 µM
11 | Clc1ccccc1CNCCCCCCNCCSSCCNCCCCCCNCc1ccccc1Cl | 0.44 | 0.7 | 79.9 µM
12 | Clc1ccc(CNCCCCCCNCCSSCCNCCCCCCNCc2ccc(Cl)cc2)cc1 | 0.5 | 1.5 | 37.8 µM
